These results are taken from PubChem BioAssay AID1496 (Sanford-Burnham Center for Chemical Genomics, 2009).

The term inhibition denotes the change of the read-out against control, counted positive when it falls.

Screen size: about 220,000 compounds; about 990 (0.45%) were called active. This is one part of a sample in which actives are shown more often than they occur. Values without a mark were called inactive.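 The calls were made as follows: active = inhibition over about 50% at 20 µM in the single-dose screen (limit read from the data); inactive = the rest.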

Chain of Runt-related transcription factor 1 (Homo sapiens) + Core-binding factor subunit beta (Homo sapiens) (Q01196 whole entry, looked up, the tested form may be a part): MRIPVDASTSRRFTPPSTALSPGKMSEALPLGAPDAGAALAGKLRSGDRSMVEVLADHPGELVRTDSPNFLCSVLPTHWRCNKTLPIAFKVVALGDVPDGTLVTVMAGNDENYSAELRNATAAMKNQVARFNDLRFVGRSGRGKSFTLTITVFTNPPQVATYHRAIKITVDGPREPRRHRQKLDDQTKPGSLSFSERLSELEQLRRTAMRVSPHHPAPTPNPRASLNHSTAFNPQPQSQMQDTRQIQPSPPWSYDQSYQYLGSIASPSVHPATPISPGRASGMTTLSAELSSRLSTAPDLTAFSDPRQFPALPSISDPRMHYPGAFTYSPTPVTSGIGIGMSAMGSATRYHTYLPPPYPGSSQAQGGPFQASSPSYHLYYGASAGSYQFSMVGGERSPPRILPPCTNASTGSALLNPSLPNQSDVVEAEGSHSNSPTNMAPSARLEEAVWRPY
Chain of Runt-related transcription factor 1 (Homo sapiens) + Core-binding factor subunit beta (Homo sapiens) (Q13951 whole entry, looked up, the tested form may be a part): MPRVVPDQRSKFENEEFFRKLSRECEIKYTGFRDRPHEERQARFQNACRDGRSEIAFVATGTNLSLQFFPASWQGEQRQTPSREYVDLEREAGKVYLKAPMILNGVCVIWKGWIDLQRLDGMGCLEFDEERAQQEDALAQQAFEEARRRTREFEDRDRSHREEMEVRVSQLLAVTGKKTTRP

In the test the target is Runt-related transcription factor 1 (Homo sapiens) + Core-binding factor subunit beta (Homo sapiens) (UniProt Q01196+Q13951). In words: inhibitors of RUNX1 Runt–CBFb binding, primary screen, biochemical, FRET, Cerulean-Runt, Venus-CBFb, uHTS (AID 1496).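 Also: 0% = DMSO wells and 100% = excess unlabeled CBFb competitor control.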 The following applies: Cerulean-Runt/Venus-CBFb FRET ratio 530/480, 1 h; at 20 µM; hits give high values. In a few lines:
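test system = Cerulean-Runt domain fusion protein, energy donor | probe or stimulus = Venus-CBFb binding partner, 100 nM | incubation = two 1 h room-temperature incubations shielded from light | detection = fluorescence energy transfer, 422 nm excitation, 530/480 nm emission | measure = loss of energy transfer signal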
Regarding `CCC(C)(C)NC(=O)C(c1ccc(O)cc1)N(C(=O)Cn1nnc2ccccc21)c1ccc(NC(C)=O)cc1` (stereo not given), the inhibition is 0.4%.
For `COc1ccccc1C1CCN(c2ccc([N+](=O)[O-])cn2)CC1` the value was 0.4%; for `CCOc1ccc(C(=O)NCCCN2CCCC2=O)cc1`, 1%.
For `COc1ccc(-c2csc3ncnc(Oc4ccc5c(C)cc(=O)oc5c4)c23)cc1` the value was -0.5%; for `CCOC(=O)c1ccc(NC(=O)c2nc[nH]c2C(=O)N[C@@H](CCCCNC(=O)OC(C)(C)C)C(=O)OC(C)(C)C)cc1`, -5.6%; for `Cc1cc(F)ccc1S(=O)(=O)Nc1ncnc2scc(-c3ccc(F)cc3)c12`, 66.8% (active).
For `COCc1[nH]nc2c1C(C1C=CCCC1)C(C#N)=C(N)O2` (stereo not given) the value was -0.2%.
Take `CCN(CC)C(=O)Oc1ccc(Br)cc1C(=O)Nc1ccc(F)c(Cl)c1`: the inhibition was 0.6%.
Consider `NNC(=O)c1cccc(COCC(F)(F)C(F)F)c1`, for which the inhibition is -0.3%.
For `Cc1cccn2c(=O)c3cc(C(=O)N4COCC4(C)C)n(C)c3nc12` the value was -1.7%; for `O=C(CN1CCN(S(=O)(=O)/C=C/c2ccccc2)CC1)Nc1ccc(N2CCOCC2)cc1`, 0.6%.
For `COc1ccc(Cl)cc1CSc1ncn[nH]1` the value was -0.7%; for `CCOC(=O)N1CCN(C(=O)c2cc3c(ccc4ccccc43)oc2=O)CC1`, 2.5%; for `O=C1c2ccccc2C(Nc2ccc3c(c2)OCCO3)N1Cc1ccco1` (stereo not given), 70% (active).
For `NC(=O)c1c(NC(=O)CSc2nc(N)cc(=O)[nH]2)sc2c1CCCC2` the value was 0.4%; for `CC(=O)NNC(=O)c1csc(Cc2c(Cl)sc3ccc(Cl)cc23)n1`, 1.6%.
`S=C(NNC(=S)NC1CC2CCC1C2)NC1CC2C=CC1C2` (stereo not given): the inhibition is 11.8%.
For `Cc1noc(C)c1-c1nc(CSc2ccc(Cl)cc2)no1` the value was 0.4%; for `O=c1[nH]c2ccccc2n2c(-c3ccccc3)nnc12`, 53% (active); for `O=C(/C=C/c1ccc2c(c1)OCCO2)c1ccc(O)cc1`, -2.3%.
For `CN1CCN(Cc2c(O)ccc3c2oc(=O)c2ccccc23)CC1` the value was -1.7%.
With `O=C(Oc1ccccc1)Oc1ccc2c(c1)oc(=O)c1ccccc12`, the inhibition was -1%.
For `O=C(NNS(=O)(=O)c1ccccc1)c1cnn(-c2ccc(Cl)cc2)c1C(F)(F)F` the value was 1.6%; for `CCC(=O)/C=C1\Sc2ccccc2N1CC`, 1.3%; for `COC(=O)C1=C(C)OC(N)=C(C#N)C1c1cc(OC)ccc1OC` (stereo not given), -2.5%.
For `Cc1cccc(-n2c(N)c(C(=O)N3CCN(C)CC3)sc2=S)c1` the value was 55.8% (active); for `CCN(CC)S(=O)(=O)c1ccc(N2CCOCC2)c(C(=O)O)c1`, 1%; for `COC(=O)Cn1c(=NC(=O)c2cc(OC)c(OC)c(OC)c2)sc2cc(OC)ccc21`, -1.4%.
For `COc1ccc(CCn2c(=N)c(C(=O)NCc3ccco3)cc3c(=O)n4cccc(C)c4nc32)cc1` the value was 107% (active).
`N#Cc1c(N)n(CCOC(=O)c2ccc(Cl)cc2)c2nc3ccccc3nc12`: the inhibition was 59% (active).
For `COC(=O)c1ccccc1N=Nc1c(C)[nH][nH]c1=O` the value was -3.8%; for `Cc1c(CCC(=O)O)c(=O)oc2cc3occ(-c4ccccc4)c3cc12`, -3.4%.
For `CCN1C(=O)/C(=C\N2CCN(c3ccccc3)CC2)SC1=S` the value was -0.2%.
For `CCCN1C2=C(C(=O)CCC2)C(c2ccc(O)c(Br)c2)C2=C1CCCC2=O` the value was 53.1% (active).
Consider `CCC(=O)c1ccc(OCC(=O)Nc2ccc3nc(C)sc3c2)cc1`, for which the inhibition was 1.3%.
For `Cc1cccn2c(=O)c3cc(C#N)c(=O)n(CCCN4CCOCC4)c3nc12` the value was 92.6% (active); for `CCOC(=O)c1sc(=S)n(-c2cccc(OC)c2)c1N`, 34%; for `CC(/C=C/c1ccco1)=N/NC(=O)C1COc2ccccc2O1` (stereo not given), 2.3%.
For `OC(c1nc2ccccc2[nH]1)C(O)C(O)C(O)c1nc2ccccc2[nH]1` (stereo not given) the value was -0.4%; for `CC(=O)Nc1cc2ccc(OC(C)=O)cc2oc1=O`, 86.5% (active); for `N=c1oc2ccccc2cc1C(=O)N/N=C/c1ccccc1`, -2.3%.
For `Cc1cc(C)c2c3c(sc2n1)C(c1ccccc1)C(C#N)=C(N)O3` (stereo not given) the value was 66.6% (active); for `CCCc1cc(=O)[nH]c(SCc2cc(=O)oc3c(C)c(C)ccc23)n1`, -10.5%; for `O=C(CNCc1cccs1)Nc1cc(S(=O)(=O)N2CCCC2)ccc1Cl`, 4.6%.
Take `CCOC(=O)c1c(NC(=S)Nc2ccccc2C)sc2c1CCC2`: the inhibition is 10.3%.
Turning to `COc1ccc(C(=O)C2CCCN(C(=O)c3cnsn3)C2)c(C)c1` (stereo not given), the inhibition was -0.7%.
For `Cc1cc(Nc2ccc(Cl)cc2)nc(N2CCOCC2)n1` the value was 0.3%; for `Nc1nc(NCC2CCCO2)nc(Nc2ccccc2F)c1[N+](=O)[O-]` (stereo not given), -3.8%; for `Cc1onc(-c2c(Cl)cccc2Cl)c1C(=O)NNC(=O)c1c(-c2c(Cl)cccc2Cl)noc1C`, 0.7%.
As for `CC(C)(C)c1nnc(NC(=O)C2c3ccccc3Oc3ccccc32)s1`, the inhibition was 21%.
For `CSc1nnc(-c2ccncc2)n1CCCN1CCCC1=O` the value was -5.5%.
`O=C1CCCCC1C(=O)c1ccccc1` (stereo not given): the inhibition is 1.7%.
For `CCN1/C(=C/C(=S)Nc2ccccc2)Sc2ccccc21`, the inhibition was 59.1% (active).
For `Fc1cccc(Cl)c1CSc1ccc(-c2ccco2)nn1`, the inhibition is 40.3%.
For `Cc1cccc(N2C(=O)CC(SC(N)=Nc3ccccc3)C2=O)c1` (stereo not given) the value was -1.7%; for `O=C(O)c1ccccc1C(=O)Nc1ccccc1[N+](=O)[O-]`, -1.2%; for `CCOc1cccc(/C=N/N2C(=O)CSC2=S)c1O`, 51.1% (active).
For `Cc1ccc(NS(=O)(=O)c2ccc(N/N=C/c3ccccc3OCC(=O)O)c([N+](=O)[O-])c2)c(C)c1` the value was -12.7%.
For `O=[N+]([O-])c1ccc2c(c1)C(O)n1nc(-c3ccccc3)nc1S2` (stereo not given) the value was -0.7%; for `O=C(C[n+]1cc(-c2ccc(Cl)c(Cl)c2)n2c1CCC2)c1cccs1`, 1.5%.
Take `O=C(NNc1cc(Cl)cc(Cl)c1)c1c(F)cccc1Cl`: the inhibition was 0.6%.
For `O=C(O)/C=C/c1ccc2c(c1)OCCO2` the value was 1.9%.
For `CCOc1ccc2sc(NS(=O)(=O)c3ccc(N)cc3)nc2c1` the value was 0.7%; for `O=C(Cc1cccc2ccccc12)NNC(=O)Nc1ccc(Cl)cc1`, 1.3%; for `CCn1c(SCC(=O)N/N=C/c2ccncc2)nc2ccccc21`, -0.7%.
As for `COc1ccc(CCNC(=O)Cn2c(=O)n(CC3CCCO3)c(=O)c3ccccc32)cc1OC` (stereo not given), the inhibition was -0.8%.
For `COCCNC(=S)N1CCN(C)CC1` the value was 0.5%.
Take `COCCCNC(=S)NC(=O)c1ccc([N+](=O)[O-])cc1`: the inhibition is 4.5%.
For the molecule `COCCCNC(=S)NCCNc1nc2cc(C)c(C)cc2cc1C#N`, the inhibition was 82.7% (active).
For `CCCCCCc1cc2cc(-c3nnc(-c4ccccc4)o3)c(=O)oc2cc1O`, the inhibition was 84.6% (active).
For `CCOc1ccc(-c2nc(N)ncc2-c2ccccc2OC)c(O)c1` the value was -2.9%; for `CCn1c(=N)c(S(=O)(=O)c2ccc(F)cc2)cc2c(=O)n3ccccc3nc21`, 10.5%; for `O=C(Nc1ccc(S(=O)(=O)Nc2nccs2)cc1)c1cc(-c2ccncc2)nc2ccccc12`, -7.7%.
Consider `Cn1c(CC2Sc3ccccc3NC2=O)nnc1SCC(=O)c1ccc(Cl)cc1` (stereo not given), for which the inhibition was 1.9%.
For `COc1c(O)ccc2c1CN1CCc3cc4c(cc3C1C2)OCO4` (stereo not given) the value was 66.6% (active); for `CCC1=C(C(=O)OC)C(c2cc(OC)ccc2OC)C(C#N)=C(N)O1` (stereo not given), 2%.
For `CCCN(c1ccc(C)cc1)c1nc(=O)c2cccnc2s1` the value was 0.8%; for `CC1=NNC(=O)C1CCC(=O)N/N=C(\C)c1ccc(Cl)cc1` (stereo not given), -1.6%; for `Cc1ccc(/C=C(\C#N)C(=O)Nc2cccc3ncccc23)o1`, 125% (active).
For `COc1ccc2cc1Oc1ccc(cc1)C[C@H]1c3cc(c(OC)cc3CCN1C)Oc1c(O)c(OC)cc3c1[C@H](C2)N(C)CC3` the value was 1.7%; for `COc1cccc2c(=O)n(CC(=O)N3CCCCCC3)ccc12`, 0.5%; for `COCCCn1c2nc3ccccc3nc2c2c(=O)n(Cc3ccc(Cl)cc3)c(C)nc21`, 0.1%.
With `N#CC1=C(N)N(c2ccccc2)C2=C(C(=O)CCC2)C1c1ccccc1` (stereo not given), the inhibition is 6.6%.
For `CCOC(=O)Cc1csc(NC(=O)COc2ccc3c(C)cc(=O)oc3c2)n1` the value was 1.8%; for `CC(C)Oc1ccc(/C=C(\NC(=O)/C=C/c2ccco2)C(=O)NCCc2nc3ccccc3[nH]2)cc1`, 89.5% (active).
For `C=CCSc1nnc(NC(=O)c2ccc(NC(C)=O)cc2)s1` the value was 0%; for `COc1ccc2nc(N3CCCC(O)C3)c(C#N)cc2c1` (stereo not given), 81.1% (active).
For `COCCCn1c(CCC(=O)O)ccc1-c1ccc(F)cc1` the value was 3.3%; for `Cc1ccc(-c2nc3ccccc3[nH]c2=O)cc1`, 1.4%; for `COC(=O)c1noc(C)c1-c1ccnn1C(=O)c1ccc(Cl)cc1`, 0%.
`CCn1c(=N)c(C(=O)NCCCOC)cc2c(=O)n3cccc(C)c3nc21`: the inhibition is 19.3%.
As for `CCNc1nc(NCC)nc(N/N=C/c2ccc(O)c(OC)c2)n1`, the inhibition is 10%.
For `CC1CCN(c2c(NCc3ccc(C(=O)NCc4ccccc4)cc3)c(=O)c2=O)CC1` the value was 0.6%.
On to `O=c1oc2c(CN3CCCCC3)c(O)ccc2c2c1CCCCC2`, for which the inhibition is 72.8% (active).
For `CC(C)=C(NC(=O)c1ccco1)C(=O)NCCc1nc2ccccc2[nH]1` the value was 1.2%.
